# SENP8 block-1 = inhibitors of human SENP8 protease | Q96LD8 | AID 2540 | purified SENP8, Z-RLRGG-aminoluciferin cleavage, luminescence | 1.2% of 330,000 active | inhibition, % at 10 µM; in the data active = inhibition above about 50%
# Target sequence (Q96LD8 whole entry, looked up): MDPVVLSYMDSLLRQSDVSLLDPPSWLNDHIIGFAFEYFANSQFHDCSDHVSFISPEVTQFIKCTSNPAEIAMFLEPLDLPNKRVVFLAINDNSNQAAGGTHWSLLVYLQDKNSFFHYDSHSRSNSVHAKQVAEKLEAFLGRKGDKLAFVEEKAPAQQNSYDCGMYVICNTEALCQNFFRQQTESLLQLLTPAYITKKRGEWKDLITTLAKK
# SENP7 block = blocks the human protease SENP7; 1.5% of 330,000 active; Q9BQF6; inhibition, % at 5 µM; AID 434973; recombinant SENP7, Z-RLRGG-aminoluciferin luminescence, 40 min;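 active = inhibition above about 50% at the single test dose, limit read from the data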;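 note: plate controls were DMSO with enzyme for no effect and no enzyme buffer wells for full effect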
# UBC13 polyUb = blocks human UBC13 polyubiquitin chain formation; P61088; TR-FRET; inhibition, % at 20 µM; 0.47% of 330,000 active; AID 485273; in the data active = inhibition above about 45%, passing the limit was not always enough; inconclusive = no clear call, values can overlap the other calls
# Target sequence (P61088 whole entry, looked up): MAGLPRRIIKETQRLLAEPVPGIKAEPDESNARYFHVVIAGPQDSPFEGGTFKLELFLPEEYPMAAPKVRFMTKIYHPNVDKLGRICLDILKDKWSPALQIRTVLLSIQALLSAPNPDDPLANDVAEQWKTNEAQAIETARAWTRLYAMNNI
# Apaf-1 inh = inhibitors of human Apaf-1 apoptosome. AID 489030. inhibition, % at 20 µM. reconstituted apoptosome caspase-3 activity, DEVD-Rh110 fluorescence. 0.71% of 330,000 active. O14727; active = inhibition of at least 40% at 20 µM;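 note: plate controls were DMSO wells for no effect and DEVD-CHO caspase inhibitor wells for full effect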
#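 Material: biochemical Apaf-1 apoptosome reconstitution. Medium: Hepes buffer, pH 7.5. Also added: cytochrome c activation, bis-DEVD rhodamine 110 substrate. Timing: 30 min compound preincubation, 50 min activation, room temperature. Measured by: rhodamine 110 fluorescence at Ex 480/Em 540 nm.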
# SENP6 inh = blocks the human protease SENP6 | Q9GZR1 | Recombinant SENP6 catalytic domain, aminoluciferin luminescence | inhibition, % at 10 µM | 1.8% of 330,000 active;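 active = inhibition above about 50% at the single tested dose, limit read from the data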;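 note: plate controls were DMSO wells with enzyme for no effect and DMSO wells lacking enzyme for full effect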
# SENP8 block-2 = SENP8 (human) protease inhibition; Q96LD8; recombinant SENP8, Nedd8 substrate fluorescence; inhibition, % at 20 µM; 0.64% of 360,000 active; AID 602440; in the data active = inhibition mostly above about 40%, no sharp cut-off; inactive = mostly below about 27%
# Casp3 counter = caspase-3 inhibition (UBC13 counter-screen). shares compounds with UBC13 polyUb. Recombinant caspase-3, Caspase-Glo 3/7 luminescence, 60 min. inhibition, % at 20 µM. 4% of 1,400 active. AID 488856;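 active = mean inhibition across replicates above about 26%, limit read from the data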;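 note: plate controls were DMSO with caspase-3 for no effect and DMSO wells lacking enzyme for full effect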
# Target sequence (P42574 whole entry, looked up): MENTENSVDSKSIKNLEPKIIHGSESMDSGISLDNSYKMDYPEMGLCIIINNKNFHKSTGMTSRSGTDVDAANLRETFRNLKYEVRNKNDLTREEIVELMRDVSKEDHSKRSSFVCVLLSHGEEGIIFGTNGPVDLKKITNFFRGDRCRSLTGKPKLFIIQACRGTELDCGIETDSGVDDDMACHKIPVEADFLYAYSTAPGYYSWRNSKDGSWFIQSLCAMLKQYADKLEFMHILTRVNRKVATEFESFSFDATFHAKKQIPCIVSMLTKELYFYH
# UBC13 conf = confirmation of human UBC13 polyubiquitin inhibitors. AID 488859. 68% of 1,400 active. shares compounds with UBC13 polyUb. UBC13 polyubiquitination, TR-FRET, biochemical. inhibition, % at 10 µM; in the data active = inhibition above about 45%; inconclusive = no clear call, values can overlap the other calls
# * = called active by the depositor; u = inconclusive; x = no result shown. This is a sample that favours compounds with a hit; in the whole collection about 3.1% have one here.
SMILES,SENP8 block-1,SENP7 block,UBC13 polyUb,Apaf-1 inh,SENP6 inh,SENP8 block-2,Casp3 counter,UBC13 conf
CC1(C(=O)NCC2CC2)Cc2c(-c3cccc(C(F)(F)F)c3)ccnc2O1 (stereo not drawn),x,x,x,x,x,0,x,x
NC(CCc1ccccc1)c1csc(NC(=O)Nc2cccc(C(F)(F)F)c2)n1 (stereo not drawn),x,x,x,x,x,23,x,x
CCOc1ccc(N=Cc2c(O)cc(C)oc2=O)cc1,-30,-17,-21,6,-18,-32,x,x
COc1ccc2[nH]cc(CCNC(=O)Nc3ccccc3)c2c1,7,8,52*,5,17,-1,1,42
COc1cc2c3nnc(-c4ccc(F)cc4)c-3cn(Cc3ccccc3)c2cc1OC,-7,-2,82*,32,-2,-397,-2,50*
O=C1NC[C@@H](CCCCN2C[C@H](Cc3ccc(O)cc3)N(CCC3CCCCC3)C(=O)C2=O)N(CC2CCCCC2)C1=O,x,x,x,x,x,14,x,x
C#CCOCCOCCOCCNc1nc(N2CCN(C(=O)[C@H](CO)n3cc([C@@H](N)C(C)C)nn3)CC2)nc(N2CCN(C(=O)[C@H](CCCCN)n3cc([C@@H](N)[C@H](C)CC)nn3)CC2)n1,5,7,84*,32,12,19,-3,59*
CC1(C)CC(=O)c2ccc(OCc3ccc([N+](=O)[O-])cc3)cc2O1,-18,-9,10,5,-29,35,x,x
O=C(NCC(F)(F)F)[C@H]1O[C@@H](n2ccc(=O)[nH]c2=O)[C@H](O)[C@@H]1O,x,x,x,x,x,29,x,x
O=C(CCCCCN1C(=O)c2cccc3cccc(c23)C1=O)NCCO,-7,5,47*,2,-11,-321,-4,32
CCc1ccc(-c2cc(C(=O)N/N=C/c3ccccn3)[nH]n2)cc1,-11,6,50*,12,-22,2,2,54*
C/C=C1\COC(C(=O)NCCN2CCCC2)(C(F)(F)F)C=C1C=C1CCCCC1 (stereo not drawn),6,3,55*,24,8,5,-1,52*
CCc1cccc2c(C(=O)C(NC(C)CC)c3ccccc3)c[nH]c12 (stereo not drawn),5,-2,79*,5,4,13,1,101*
C#CCOCCOCCOCCNc1nc(N2CCN(C(=O)[C@H](Cc3ccc(O)cc3)n3cc([C@@H](N)C(C)CC)nn3)CC2)nc(N2CCN(C(=O)[C@H](Cc3cc4ccccc4[nH]3)n3cc([C@@H](N)C(C)CC)nn3)CC2)n1 (stereo partly drawn),-6,-10,77*,33,0,-7,-2,66*
Cc1cc(C(=O)N2CCC2(C)C(=O)NS(=O)(=O)c2ccccc2Cl)nn1C (stereo not drawn),x,x,x,x,x,8,x,x
CCCCOCCCNC(=O)C[C@@H]1C[C@@]2(C(=O)OCC)CCCC=C2N(Cc2ccc3c(c2)OCO3)C1=O,x,x,x,x,x,25,x,x
O=C1c2cccc3cccc(c23)C(=O)N1Nc1ccccc1,-6,-5,52*,6,-12,2,-1,43
COc1ccc(-c2noc(CCC(=O)NC3CCCCCC3)n2)cc1OC,x,x,x,x,x,2,x,x
O=[N+]([O-])c1ccc(N2CCN(S(=O)(=O)c3ccccc3)CC2)c2cccnc12,-9,1,13,7,-3,18,x,x
COc1ccc(-c2csc(NC(C)c3nc4cc(C(=O)NCCCO)ccc4n3Cc3ccc(C)cc3)n2)cc1 (stereo not drawn),5,-2,53*,11,-15,-40,-3,23
Cc1ccc2nc(C(C)(C)C)c(Cc3cccc(F)c3)n2c1,x,x,x,x,x,-248,x,x
Cc1ccc(NC(=O)C2CCN(c3ncnc4c3nc3n4CCCCC3)CC2)cc1Cl,-5,-18,72*,34,14,-9,0,94*
Cc1nc(N)sc1C(=O)NN,-8,-4,49*,0,-10,22,8,35
COC(=O)N(C)C[C@H]1OCc2cn(nn2)CCCC(=O)N([C@@H](C)CO)C[C@@H]1C,x,x,x,x,x,9,x,x
Cc1ccc(NC(=S)NCc2cccs2)cc1,1,11,52*,-1,-1,15,2,6
SMILES,SENP8 block-1,SENP7 block,UBC13 polyUb,Apaf-1 inh,SENP6 inh,SENP8 block-2,Casp3 counter,UBC13 conf
COc1ccc(C(=O)Nn2c(SCc3ccc([N+](=O)[O-])cc3)nc3ccccc3c2=O)cc1,1,3,6,18,-5,19,x,x
CCOC(=O)c1cnc(Nc2nc3ccccc3o2)nc1CSc1nnc(C)s1,-7,-6,-24,24,4,2,x,x
O=C(Nc1cccc(NC(=O)c2cccs2)c1)c1ccco1,-2,3,-2,7,-9,15,x,x
CCc1ccc(-c2cc3c(=O)n(CC(=O)NCCCN4CCC(Cc5ccccc5)CC4)nc(C)n3n2)cc1,-22,-1,60*,25,-13,19,1,86*
Cc1cccc(NC(=S)N=Nc2c(O)[nH]c3ccccc23)c1,3,6,60*,2,-3,42*,2,76*
O=S(=O)(NC1CCCCC1)c1ccc(Cl)nc1,-5,-4,50*,-6,1,10,-5,10
COc1cc(OC)nc(Nc2nc(C(N)Cc3ccc(C(F)(F)F)cc3)cs2)n1 (stereo not drawn),x,x,x,x,x,-28,x,x
Nc1ccc2oc(-c3cc(Br)ccc3Cl)nc2c1,-1,8,23,-5,11,-100,x,x
O=C(N/N=C/c1ccc(OC(=O)c2ccccc2Cl)cc1)c1cc(O)cc(O)c1,0,-4,26,14,16,9,x,x
Cc1ccc(C)c(NC(=S)c2nc3ccccc3s2)c1,-18,-14,1,13,-27,26,x,x
Cc1ccc(C)c(OCC(O)CN2CCN(CCN3C(=O)c4cccc5cccc(c45)C3=O)CC2)c1 (stereo not drawn),-5,-5,84*,19,0,-2,3,101*
Cc1nc(N)nc(N)c1-c1ccc(Cl)c(Cl)c1,x,x,x,x,x,13,x,x
COc1cc(OC)cc(N(C(=O)c2snc(C(N)=O)c2N)C(C(=O)NCC2CCCO2)c2ccc(C)o2)c1 (stereo not drawn),-1,11,4,10,7,-310,x,x
CNC[C@@H]1OCc2ccccc2-c2c(n(C)c3ccccc23)C(=O)N([C@H](C)CO)C[C@H]1C,x,x,x,x,x,-7,x,x
CNC(=O)OCc1nc(SC2CCCCO2)n(C)c1COC(=O)NC (stereo not drawn),x,x,x,x,x,6,x,x
Cc1nnc(Sc2cc(NCCO)c([N+](=O)[O-])c3nonc23)s1,x,x,x,x,x,33,x,x
COc1cccc(-c2csc(N3CCN(CC(=O)NNC(=O)c4ccc(Cl)cc4)CC3)n2)c1,-6,-7,0,8,-9,2,x,x
CCOC(=O)c1c(NC(=O)COc2ccccc2C#N)sc2c1CC(C)(C)NC2(C)C,-5,-12,76*,7,-10,-79,-3,105*
COCCCNC(=S)NNC(=O)c1ccccn1,-8,-4,89*,3,0,1,2,101*
COc1ccc(CC(=O)NCc2ccccc2)cc1S(=O)(=O)N1CCOCC1,-3,-9,-4,5,7,28,x,x
O=C1C(Cl)=C(Nc2ccccc2)C(=O)c2ccccc21,x,x,x,x,x,-40,x,x

# Bioassay records: PubChem BioAssay, Sanford-Burnham Center for Chemical Genomics
